The test system of data set [1] is HUVEC. The experiment in a line: Anti-angiogenetic activity in human HUVEC cells assessed as relative tube length at 10 uM incubated for 12 hrs in presence of tumor secretome from human MIA PaCa-2 cell supernatant by microscopy (reference value: 108). The data set is classed as functional.
The next data set relates to HeLa. The experiment in a line: Antiproliferative activity against human HeLa cells assessed as cell growth at 10 uM incubated for 48 hrs by MTT assay relative to control. The data set is classed as functional. The settings on record: read-out: Activity. The method, boiled down: (§1)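 Cells in DMEM with 10 % FBS, 2 mM glutamine and pen-strep, 37 °C, 5 % CO₂, plated to reach 80–90 % confluence at endpoint. At 16 h, compounds were added from a 10 mM DMSO stock to 10 μM final. After 48 h, MTT (2 mg/mL in PBS) was added for 4 h, formazan dissolved in DMSO, and OD read at 570 nm. Results are % of solvent control; three runs, six replicates each, mean ± SD.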

A short description of data set [2]: Effect on intracellular calcium signaling in human HUVEC cells assessed as inhibition of calcium mobilization by measuring fluorescence intensity at 10 uM incubated for 1 hr by Fluo-4 a.m. cytofluorimetric assay relative to control. It counts as functional. Also noted: scale not given: the % may be the effect or the level left. Summed up: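 Trypsinized HUVEC at 5 × 10⁵/ml were treated with compounds at 10 μM in PBS for 1 h at room temperature, washed, then loaded with 2.5 μM Fluo-4 AM (0.06 % DMSO final) for 45 min at 37 °C. Fluorescence was read by flow cytometry with a 530/30 filter. Ionomycin served as positive control and EDTA (added 15 min before) as negative control. n = 3, mean ± SD.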

The next data set has as its system SK-MEL-28. In words: Antiproliferative activity against human SK-MEL-28 cells assessed as cell growth at 10 uM incubated for 48 hrs by MTT assay relative to control. It counts as functional. The settings on record: read-out: Activity. The method, boiled down: as §1
Data set [3] concerns HUVEC. The experiment in a line: Inhibition of cell migration in human HUVEC cells at 10 uM incubated for 24 hrs by wound healing assay. The data set is classed as functional, cell-based. Summed up: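 Confluent HUVEC monolayers (2 × 10⁵/well, 24 h) were scratched with a p10 tip and treated at 10 μM with mitomycin C 10 μg/ml to block mitosis. Wounds were photographed at 0 and 24 h (4× phase contrast). Migration was taken as the change in distance covered by the wound edges. n = 3 independent experiments, mean ± SD.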

In data set [4] the test system is HUVEC. In words: Anti-angiogenetic activity in human HUVEC cells assessed as reduction in tube length at 10 uM incubated for 12 hrs by microscopy. The data set is classed as functional, cell-based. Summed up:
(§2)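 HUVEC seeded at 2 × 10⁴ cells/well onto gelled Matrigel (mixed 1:1 with EGM-2, set 30 min at 37 °C). Cells were exposed to test agents at 10 μM for 12 h with no stimulus; untreated wells served as control. Tube long axis and branching points were counted in 10 random fields per well at 10× (Angiogenesis Analyzer), giving mean tube length per well. Mean of at least three independent experiments.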

The test system of the next data set is HepG2. The experiment in a line: Antiproliferative activity against human HepG2 cells assessed as cell growth at 10 uM incubated for 48 hrs by MTT assay relative to control. The data set is classed as functional. The settings on record: read-out: Activity. The method, boiled down:
as §1

The test system of data set [5] is HUVEC. In words: Anti-angiogenetic activity in human HUVEC cells assessed as number of tube branching points at 10 uM incubated for 12 hrs in presence of tumor secretome from human MIA PaCa-2 cell supernatant by microscopy (reference value: 17). The data set is classed as functional.
Data set [6] has as its system HUVEC. In words: Effect on conformation of actin filament organization in human HUVEC cells at 10 uM treated for 24 hrs by immunofluorescence assay. The data set is classed as functional, cell-based. The method, boiled down: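 HUVEC were left untreated or treated 24 h at 10 μM final. Cells were then fixed on coverslips in 4 % paraformaldehyde, permeabilized with 0.2 % Triton X-100 and blocked with 20 % goat serum. F-actin was stained with FITC-phalloidin (5 µg/ml, 2 h, room temperature, dark) and nuclei with Hoechst 33342. Cells were imaged by confocal microscopy.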

The test system of a further data set is A549. In words: Antiproliferative activity against human A549 cells assessed as cell growth at 10 uM incubated for 48 hrs by MTT assay relative to control. The settings on record: read-out: Activity. The data set is classed as functional. The method, boiled down: as §1
A short description of data set [7]: Antiproliferative activity against human GM06114 cells assessed as cell growth at 10 uM incubated for 48 hrs by MTT assay relative to control. The data set is classed as toxicity, cell-based. The settings on record: read-out: Activity. Summed up: as §1
The test system of a further data set is MCF7. The experiment in a line: Antiproliferative activity against human MCF7 cells assessed as cell growth at 10 uM incubated for 48 hrs by MTT assay relative to control. The settings on record: read-out: Activity. It counts as functional. The method, boiled down:
as §1

Another data set deals with SK-OV-3. The experiment in a line: Antiproliferative activity against human SK-OV-3 cells assessed as cell growth at 10 uM incubated for 48 hrs by MTT assay relative to control. The data set is classed as functional. The settings on record: read-out: Activity. Summed up: as §1
Another data set relates to MDA-MB-231. In words: Antiproliferative activity against human MDA-MB-231 cells assessed as cell growth at 10 uM incubated for 48 hrs by MTT assay relative to control. It counts as functional. The settings on record: read-out: Activity. Summed up: as §1
Data set [8] has as its system HUVEC. The experiment in a line: Inhibition of cell invasion in human HUVEC cells at 10 uM incubated for 24 hrs by transwell assay. It counts as functional, cell-based. Summed up: (§3)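 Transwell inserts with 8.0 pore size were coated with Matrigel 1:3 in serum-free medium. HUVEC (2 × 10⁴/insert) went in serum-free medium in the upper chamber, with treatments (10 μM) in growth medium below, for 24 h at 37 °C. Filters were fixed in 4 % paraformaldehyde then methanol and stained with 0.5 % crystal violet. Cells on the lower surface were counted in ten random fields at 10×. n = 3.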

Data set [9] concerns HUVEC. The experiment in a line: Anti-angiogenetic activity in human HUVEC cells assessed as reduction in tube branching at 10 uM incubated for 12 hrs by microscopy. The data set is classed as functional, cell-based. Summed up: as §2
The subject of the next data set is SK-BR-3. The experiment in a line: Antiproliferative activity against human SK-BR-3 cells assessed as cell growth at 10 uM incubated for 48 hrs by MTT assay relative to control. It counts as functional. The settings on record: read-out: Activity. Summed up:
as §1

Data set [10] is described as follows: Antiproliferative activity against human HUVEC cells assessed as cell growth at 10 uM incubated for 48 hrs by MTT assay relative to control. It counts as toxicity, cell-based. The settings on record: read-out: Activity. Summed up: as §1
In data set [11] the test system is HUVEC. In words: Inhibition of cell invasion in human HUVEC cells assessed as number of cells at 10 uM incubated for 24 hrs by transwell assay. The data set is classed as functional. The method, boiled down:
as §3

Data set [12] has as its system HUVEC. The experiment in a line: Anti-angiogenetic activity in human HUVEC cells assessed as number of tube branching points at 10 uM incubated for 12 hrs by microscopy. The data set is classed as functional. Summed up: as §2
In data set [13] the test system is HUVEC. In words: Anti-angiogenetic activity in human HUVEC cells assessed as relative tube length at 10 uM incubated for 12 hrs by microscopy. The data set is classed as functional. The method, boiled down:
as §2

Calls of active or inactive are those of the source. The calls are words filed in the database; no cut-off is given here.

On to `CCCC(O)Cn1nc(Nc2cccc(Cl)c2)c(C(=O)OCC)c1N` (stereo not given), for which the Activity in the data set on HUVEC [1] is given as 55; in data set [2], 21%; with HUVEC [5], approximately 8; with HUVEC [11], 491. For the same compound, the growth at 10 µM amounted to 100% with HeLa; 122% in the data set with SK-MEL-28; 90% in the data set on HepG2; 85% with A549; 95% in the data set with MCF7; 118% with SK-OV-3. Besides, the values for the growth at 10 µM in the data set on MDA-MB-231 and in the data set with SK-BR-3 were 168% and 113%, respectively. For the same compound, the inhibition result in the data set with HUVEC [3] and with HUVEC [8] was “Active” in each case. Moreover, the outcome with HUVEC [4], in the data set with HUVEC [6] and in the data set with HUVEC [9] was Active. Besides, the viability at 48 h, 10 µM in [7] was 82%; in [10], 97%.
For `CCCC(O)Cn1nc(Nc2ccccc2)c(C(=O)OCC)c1N` (stereo not given), the Activity in the data set on HUVEC [1] is listed as 55; in [2], 23%; in the data set on HUVEC [12], less than 15; in the data set on HUVEC [5], approximately 8; in the data set with HUVEC [13] it was less than 20; with HUVEC [11], 364. In addition, the growth at 10 µM is 97% in the data set with HeLa; 97% with SK-MEL-28; 106% with HepG2; 115% with A549; 110% with MCF7; 104% with SK-OV-3. The results for the growth at 10 µM in the data set on MDA-MB-231 and in the data set on SK-BR-3 were 103% and 107%, respectively. Besides, the inhibition entry in the data set with HUVEC [3] and with HUVEC [8] was “Active” in each case. Further, the result in the data set with HUVEC [4], in the data set with HUVEC [6] and with HUVEC [9] was Active. In addition, the results for the viability at 48 h, 10 µM in data set [7] and in [10] were 112% and 100%, respectively.

Values taken from ChEMBL document CHEMBL5608214, “Novel tetrasubstituted 5-Arylamino pyrazoles able to interfere with angiogenesis and Ca2+ mobilization” (Eur J Med Chem, 2024).
